Experiments:
Ephrin type-B receptor 4 = Ephrin type-B receptor 4 (Homo sapiens, UniProt P54760); assay: Inhibition of EPHB4 by TR-FRET based LanthaScreen assay
Outline: (§1)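 TR-FRET LanthaScreen kinase assay with phosphorylation of a substrate; FGFR3 used as the K651E mutant. IC50 derived from two independent experiments; for some compounds, ALK and cKIT values are averages ± SDs of three independent experiments.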

[1] = molecular target: Proto-oncogene tyrosine-protein kinase receptor Ret (Homo sapiens, UniProt P07949); assay: Inhibition of RET by TR-FRET based LanthaScreen assay; outline: as §1
[2] = molecular target: ALK tyrosine kinase receptor (Homo sapiens, UniProt Q9UM73); assay: Inhibition of ALK by TR-FRET based LanthaScreen assay; outline: as §1
Aurora kinase A = Aurora kinase A (Homo sapiens, UniProt O14965); assay: Inhibition of Aurora A kinase by Caliper mobility shift assay
Chain of Aurora kinase A (O14965 whole entry): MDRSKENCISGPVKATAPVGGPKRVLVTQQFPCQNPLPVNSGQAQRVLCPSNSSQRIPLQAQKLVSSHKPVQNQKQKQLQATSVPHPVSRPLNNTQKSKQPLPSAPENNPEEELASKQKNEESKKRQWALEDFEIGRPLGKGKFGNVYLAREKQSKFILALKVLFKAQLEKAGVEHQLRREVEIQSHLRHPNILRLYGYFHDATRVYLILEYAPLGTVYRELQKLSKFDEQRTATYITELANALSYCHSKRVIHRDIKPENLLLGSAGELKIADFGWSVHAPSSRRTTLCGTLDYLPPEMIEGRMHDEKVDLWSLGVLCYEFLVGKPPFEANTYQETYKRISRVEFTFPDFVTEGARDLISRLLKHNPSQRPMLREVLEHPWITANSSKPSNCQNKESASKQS
Outline: (§2)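 Caliper mobility shift kinase assay with phosphorylation of a substrate; IC50 derived from two independent experiments.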

[3] = molecular target: Tyrosine-protein kinase receptor UFO (Homo sapiens, UniProt P30530); assay: Inhibition of Axl by TR-FRET based LanthaScreen assay; outline: as §1
[4] = molecular target: Tyrosine-protein kinase ZAP-70 (Homo sapiens, UniProt P43403); assay: Inhibition of ZAP70 by TR-FRET based LanthaScreen assay; outline: as §1
Ephrin type-A receptor 4 = Ephrin type-A receptor 4 (Homo sapiens, UniProt P54764); assay: Inhibition of EPHA4 by TR-FRET based LanthaScreen assay; outline: as §1
Chain of Ephrin type-A receptor 4 (P54764 whole entry): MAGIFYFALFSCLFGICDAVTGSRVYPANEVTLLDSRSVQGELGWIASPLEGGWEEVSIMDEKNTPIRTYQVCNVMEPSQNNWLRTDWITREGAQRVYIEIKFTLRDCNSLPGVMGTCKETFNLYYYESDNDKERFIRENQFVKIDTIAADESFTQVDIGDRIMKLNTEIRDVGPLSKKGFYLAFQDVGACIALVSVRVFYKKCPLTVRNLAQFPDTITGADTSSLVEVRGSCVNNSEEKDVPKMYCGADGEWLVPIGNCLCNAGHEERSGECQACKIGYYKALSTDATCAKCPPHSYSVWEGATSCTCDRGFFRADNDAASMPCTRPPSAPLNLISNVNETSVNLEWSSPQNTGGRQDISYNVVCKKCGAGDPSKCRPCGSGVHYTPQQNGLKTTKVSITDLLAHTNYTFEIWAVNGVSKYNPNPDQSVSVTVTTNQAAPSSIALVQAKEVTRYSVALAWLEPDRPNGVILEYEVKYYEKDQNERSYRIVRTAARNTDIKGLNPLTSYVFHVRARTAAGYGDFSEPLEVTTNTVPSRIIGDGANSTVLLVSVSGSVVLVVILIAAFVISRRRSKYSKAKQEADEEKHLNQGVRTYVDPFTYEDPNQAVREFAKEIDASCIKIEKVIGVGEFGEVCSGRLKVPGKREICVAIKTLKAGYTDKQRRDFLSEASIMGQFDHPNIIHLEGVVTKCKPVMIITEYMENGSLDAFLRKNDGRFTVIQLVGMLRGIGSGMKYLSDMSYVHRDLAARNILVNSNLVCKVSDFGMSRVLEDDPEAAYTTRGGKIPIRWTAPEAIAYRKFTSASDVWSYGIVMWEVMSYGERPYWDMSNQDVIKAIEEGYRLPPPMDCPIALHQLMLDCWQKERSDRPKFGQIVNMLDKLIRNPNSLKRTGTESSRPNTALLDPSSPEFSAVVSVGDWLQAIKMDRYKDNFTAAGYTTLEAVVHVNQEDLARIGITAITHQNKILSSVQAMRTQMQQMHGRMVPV

[5] = molecular target: Hepatocyte growth factor receptor (Homo sapiens, UniProt P08581); assay: Inhibition of HGFR by TR-FRET based LanthaScreen assay
Outline: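 LanthaScreen TR-FRET kinase format, run per the group's earlier protocol. IC50 from two independent experiments; for some compounds, PDGFRα and VEGFR2 values are means ± SD of three independent runs. The FGFR3 used was the K651E mutant.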

[6] = molecular target: Insulin-like growth factor 1 receptor (Homo sapiens, UniProt P08069); assay: Inhibition of IGF1R by TR-FRET based LanthaScreen assay; outline: as §1
Insulin receptor = Insulin receptor (Homo sapiens, UniProt P06213); assay: Inhibition of INSR by TR-FRET based LanthaScreen assay; outline: as §1
Chain of Insulin receptor (P06213 28-758 limits assumed): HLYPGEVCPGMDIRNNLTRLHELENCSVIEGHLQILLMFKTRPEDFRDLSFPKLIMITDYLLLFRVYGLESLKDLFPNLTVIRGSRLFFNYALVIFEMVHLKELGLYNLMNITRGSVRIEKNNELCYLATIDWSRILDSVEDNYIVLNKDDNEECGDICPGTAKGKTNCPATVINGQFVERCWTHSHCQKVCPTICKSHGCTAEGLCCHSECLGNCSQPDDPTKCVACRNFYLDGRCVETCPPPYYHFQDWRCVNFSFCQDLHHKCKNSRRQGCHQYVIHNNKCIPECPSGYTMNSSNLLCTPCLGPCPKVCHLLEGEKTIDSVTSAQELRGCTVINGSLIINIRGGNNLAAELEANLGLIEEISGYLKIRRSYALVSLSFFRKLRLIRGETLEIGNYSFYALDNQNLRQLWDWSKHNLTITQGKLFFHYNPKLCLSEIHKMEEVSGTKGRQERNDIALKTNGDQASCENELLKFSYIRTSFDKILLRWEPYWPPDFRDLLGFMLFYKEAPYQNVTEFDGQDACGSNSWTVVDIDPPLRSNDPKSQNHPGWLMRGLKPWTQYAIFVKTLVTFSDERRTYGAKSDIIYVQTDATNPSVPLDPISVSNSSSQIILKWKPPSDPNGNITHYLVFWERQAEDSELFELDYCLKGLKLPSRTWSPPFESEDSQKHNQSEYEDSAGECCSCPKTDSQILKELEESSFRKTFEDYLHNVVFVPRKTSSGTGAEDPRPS
Chain of Insulin receptor (P06213 763-1382 limits assumed): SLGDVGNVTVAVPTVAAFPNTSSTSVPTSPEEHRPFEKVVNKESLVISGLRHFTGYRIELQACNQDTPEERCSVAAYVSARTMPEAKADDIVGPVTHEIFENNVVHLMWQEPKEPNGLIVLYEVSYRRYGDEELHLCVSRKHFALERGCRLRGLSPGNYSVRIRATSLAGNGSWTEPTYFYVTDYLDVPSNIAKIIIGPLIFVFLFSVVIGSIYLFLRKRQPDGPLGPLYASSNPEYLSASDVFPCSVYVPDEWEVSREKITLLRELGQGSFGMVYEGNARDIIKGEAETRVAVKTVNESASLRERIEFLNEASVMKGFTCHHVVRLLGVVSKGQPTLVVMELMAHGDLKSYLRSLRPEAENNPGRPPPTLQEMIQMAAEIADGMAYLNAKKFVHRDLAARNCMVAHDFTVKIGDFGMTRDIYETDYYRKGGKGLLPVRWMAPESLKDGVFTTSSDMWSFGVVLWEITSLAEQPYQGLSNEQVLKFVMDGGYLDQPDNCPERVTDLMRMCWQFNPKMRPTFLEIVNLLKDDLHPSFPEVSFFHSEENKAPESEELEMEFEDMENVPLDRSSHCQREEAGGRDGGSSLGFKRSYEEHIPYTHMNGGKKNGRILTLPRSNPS

[7] = molecular target: Tyrosine-protein kinase JAK1 (Homo sapiens, UniProt P23458); assay: Inhibition of JAK1 by TR-FRET based LanthaScreen assay
[8] = molecular target: Tyrosine-protein kinase JAK2 (Homo sapiens, UniProt O60674); assay: Inhibition of JAK2 by TR-FRET based LanthaScreen assay
[9] = molecular target: Tyrosine-protein kinase JAK3 (Homo sapiens, UniProt P52333); assay: Inhibition of JAK3 by Caliper mobility shift assay; outline: as §2
[10] = molecular target: Serine/threonine-protein kinase N1 (Homo sapiens, UniProt Q16512); assay: Inhibition of PKN1 by Caliper mobility shift assay; outline: as §2
[11] = molecular target: Serine/threonine-protein kinase N2 (Homo sapiens, UniProt Q16513); assay: Inhibition of PKN2 by Caliper mobility shift assay; outline: as §2
[12] = molecular target: Rho-associated protein kinase 2 (Homo sapiens, UniProt O75116); assay: Inhibition of ROCK2 by Caliper mobility shift assay; outline: as §2
Chain of Rho-associated protein kinase 2 (O75116 whole entry): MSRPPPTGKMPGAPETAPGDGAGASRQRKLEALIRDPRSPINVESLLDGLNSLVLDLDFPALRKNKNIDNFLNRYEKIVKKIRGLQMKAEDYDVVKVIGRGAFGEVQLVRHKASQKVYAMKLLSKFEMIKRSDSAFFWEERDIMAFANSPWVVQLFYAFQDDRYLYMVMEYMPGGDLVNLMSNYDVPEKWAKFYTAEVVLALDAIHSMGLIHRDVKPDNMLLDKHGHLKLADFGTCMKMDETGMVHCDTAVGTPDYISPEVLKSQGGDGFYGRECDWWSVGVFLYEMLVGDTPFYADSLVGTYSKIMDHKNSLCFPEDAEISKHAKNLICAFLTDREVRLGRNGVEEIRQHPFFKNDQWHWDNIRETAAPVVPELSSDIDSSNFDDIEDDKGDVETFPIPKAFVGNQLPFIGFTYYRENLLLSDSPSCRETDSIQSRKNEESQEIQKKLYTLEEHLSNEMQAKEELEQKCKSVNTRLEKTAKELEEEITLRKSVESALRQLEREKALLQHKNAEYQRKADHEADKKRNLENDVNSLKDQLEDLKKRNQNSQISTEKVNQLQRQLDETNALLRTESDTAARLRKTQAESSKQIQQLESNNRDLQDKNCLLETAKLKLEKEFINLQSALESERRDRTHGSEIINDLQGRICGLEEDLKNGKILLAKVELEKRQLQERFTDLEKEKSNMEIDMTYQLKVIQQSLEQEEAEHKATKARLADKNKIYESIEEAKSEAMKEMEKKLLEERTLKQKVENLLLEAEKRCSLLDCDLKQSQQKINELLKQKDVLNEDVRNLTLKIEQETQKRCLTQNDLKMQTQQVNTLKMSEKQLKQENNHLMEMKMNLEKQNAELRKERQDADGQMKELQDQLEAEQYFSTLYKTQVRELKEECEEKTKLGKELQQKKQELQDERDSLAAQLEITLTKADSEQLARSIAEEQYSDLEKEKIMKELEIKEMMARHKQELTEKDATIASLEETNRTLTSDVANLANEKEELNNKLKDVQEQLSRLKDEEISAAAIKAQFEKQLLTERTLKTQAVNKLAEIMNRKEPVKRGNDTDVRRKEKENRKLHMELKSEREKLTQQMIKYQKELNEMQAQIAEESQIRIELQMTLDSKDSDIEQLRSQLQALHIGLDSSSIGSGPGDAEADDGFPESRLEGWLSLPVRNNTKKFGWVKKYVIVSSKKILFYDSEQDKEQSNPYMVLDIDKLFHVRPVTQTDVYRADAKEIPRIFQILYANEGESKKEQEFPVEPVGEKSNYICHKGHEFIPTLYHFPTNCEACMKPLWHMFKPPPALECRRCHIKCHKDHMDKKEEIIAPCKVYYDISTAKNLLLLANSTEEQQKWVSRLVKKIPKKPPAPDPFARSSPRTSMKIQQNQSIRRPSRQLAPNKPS

[13] = molecular target: Mitogen-activated protein kinase 14 (Homo sapiens, UniProt Q16539); assay: Inhibition of p38alpha by Caliper mobility shift assay
Chain of Mitogen-activated protein kinase 14 (Q16539 whole entry): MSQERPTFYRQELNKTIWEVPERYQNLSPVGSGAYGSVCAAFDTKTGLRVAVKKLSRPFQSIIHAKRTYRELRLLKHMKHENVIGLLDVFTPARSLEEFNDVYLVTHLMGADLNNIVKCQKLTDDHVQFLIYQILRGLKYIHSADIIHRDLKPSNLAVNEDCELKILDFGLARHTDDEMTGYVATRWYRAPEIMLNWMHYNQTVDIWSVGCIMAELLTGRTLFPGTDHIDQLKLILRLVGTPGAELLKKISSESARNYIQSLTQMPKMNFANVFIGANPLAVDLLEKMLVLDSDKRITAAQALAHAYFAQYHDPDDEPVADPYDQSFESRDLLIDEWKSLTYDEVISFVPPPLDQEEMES
Outline: (§3)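 Caliper microfluidic mobility shift readout of substrate phosphorylation, run per the group's earlier kinase protocol. IC50 taken from two independent experiments.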

[14] = molecular target: Cyclin-dependent kinase 2 (Homo sapiens, UniProt P24941); assay: Inhibition of CDK2A by Caliper mobility shift assay; outline: as §3
[15] = molecular target: Receptor tyrosine-protein kinase erbB-2 (Homo sapiens, UniProt P04626); assay: Inhibition of HER2 by TR-FRET based LanthaScreen assay; outline: as §1
[16] = molecular target: cAMP-dependent protein kinase catalytic subunit alpha (Homo sapiens, UniProt P17612); assay: Inhibition of PKAalpha by Caliper mobility shift assay
[17] = molecular target: Glycogen synthase kinase-3 beta (Homo sapiens, UniProt P49841); assay: Inhibition of GSK3-beta by TR-FRET based LanthaScreen assay; outline: as §1
Chain of Glycogen synthase kinase-3 beta (P49841 whole entry): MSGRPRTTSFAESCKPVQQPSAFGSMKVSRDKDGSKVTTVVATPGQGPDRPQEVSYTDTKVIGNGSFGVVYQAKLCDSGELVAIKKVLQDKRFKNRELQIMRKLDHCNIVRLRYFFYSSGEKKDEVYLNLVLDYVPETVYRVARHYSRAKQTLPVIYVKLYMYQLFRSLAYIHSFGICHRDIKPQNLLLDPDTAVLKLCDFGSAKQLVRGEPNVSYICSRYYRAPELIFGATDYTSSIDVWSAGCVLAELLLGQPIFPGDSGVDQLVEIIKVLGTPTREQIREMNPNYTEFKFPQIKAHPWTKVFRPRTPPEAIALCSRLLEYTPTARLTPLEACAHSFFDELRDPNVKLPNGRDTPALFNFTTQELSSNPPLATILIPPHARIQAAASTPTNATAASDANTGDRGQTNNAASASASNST

[18] = molecular target: Fibroblast growth factor receptor 3 (Homo sapiens, UniProt P22607); assay: Inhibition of FGFR3 by TR-FRET based LanthaScreen assay; outline: as §1
[19] = molecular target: 3-phosphoinositide-dependent protein kinase 1 (Homo sapiens) (UniProt O15530); assay: Inhibition of PDK1 by Caliper mobility shift assay

COc1cc(O)c2c(c1)CCCC(=O)C(=O)C(O)CCC[C@H](C)OC2=O (stereo partly drawn) [L-783277]
IC50 (Ephrin type-B receptor 4): > 10 µM
IC50 [1]: > 10 µM
IC50 [2]: 0.763 µM
IC50 (Aurora kinase A): > 10 µM
IC50 [3]: > 10 µM
IC50 [4]: > 10 µM
IC50 (Ephrin type-A receptor 4): > 10 µM
IC50 [5]: > 10 µM
IC50 [6]: > 10 µM
IC50 (Insulin receptor): > 10 µM
IC50 [7]: > 10 µM
IC50 [8]: > 10 µM
IC50 [9]: > 10 µM
IC50 [10]: > 10 µM
IC50 [11]: > 10 µM
IC50 [12]: > 10 µM
IC50 [13]: > 10 µM
IC50 [14]: > 10 µM
IC50 [15]: > 10 µM
IC50 [16]: > 10 µM
IC50 [17]: > 10 µM
IC50 [18]: > 10 µM
IC50 [19]: > 10 µM
